The source made the active and inactive calls. The calls are words filed in the database; no cut-off is given here.

The target of data set [1] is Glutamate receptor 1 (Rattus norvegicus) (UniProt P19490). Nature of the data set: Positive allosteric modulation of recombinant rat GluA1 receptor expressed in xenopus laevis oocyte assessed as potentiation of glutamate-induced current response at 30 uM at holding potential -40mV by two electrode voltage clamp method relative to glutamate. (In general: Two-electrode voltage clamp is typically applied to oocytes expressing channels or transporters.)

The target of data set [2] is T1, Glutamate NMDA receptor; Grin1/Grin2b (Rattus norvegicus) (UniProt P35439+Q00960). Nature of the data set: Positive allosteric modulation of recombinant rat GluN1/GluN2B receptor expressed in xenopus laevis oocyte assessed as potentiation of glutamate-induced current response at 30 uM at holding potential -40mV by two electrode voltage clamp method.
The target of data set [3] is T2, Glutamate NMDA receptor; Grin1/Grin2c (Rattus norvegicus) (UniProt P35439+Q00961). Nature of the data set: Positive allosteric modulation of recombinant rat GluN1/GluN2C receptor expressed in xenopus laevis oocyte assessed as potentiation of glutamate-induced current response at 30 uM at holding potential -40mV by two electrode voltage clamp method. The essentials: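 Rat GluN1/GluN2C (modified GluN2C) expressed from injected mRNA in Xenopus oocytes; two-electrode voltage clamp at -40 mV, 23°C, recording solution pH 7.4 (90 NaCl, 1.0 KCl, 0.5 BaCl2, 0.005 EDTA, 10 HEPES, mM). Compound coapplied with 100 µM glutamate and 30 µM glycine; final DMSO 0.05-0.5%.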

Data set [4] addresses T3, Ionotropic glutamate receptor NMDA 1/2D (Rattus norvegicus) (UniProt P35439+Q62645). Nature of the data set: Positive allosteric modulation of recombinant rat GluN1/GluN2D receptor expressed in xenopus laevis oocyte assessed as potentiation of glycine-induced current response at 30 uM at holding potential -40mV by two electrode voltage clamp method.
Data set [5] concerns the target T1, Glutamate NMDA receptor; Grin1/Grin2b (Rattus norvegicus). Nature of the data set: Positive allosteric modulation of recombinant rat GluN1/GluN2B receptor expressed in xenopus laevis oocyte assessed as potentiation of glutamate and glycine-induced current response at 30 uM at holding potential -40mV by two electrode voltage clamp method relative to control. In a few lines: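 Two-electrode voltage clamp at -40 mV, 23°C, pH 7.4 Ba²⁺ recording solution, on Xenopus oocytes expressing rat NMDA receptors. Currents were evoked by 100 µM glutamate plus 30 µM glycine, with compound co-applied (DMSO 0.05–0.5% final). […] Each compound used at least 4 oocytes from at least 2 frogs.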

The target in data set [6] is Glutamate NMDA receptor; Grin1/Grin2b (Rattus norvegicus, UniProt P35439+Q00960). Nature of the data set: Positive allosteric modulation of recombinant rat GluN1/GluN2B receptor expressed in xenopus laevis oocyte assessed as potentiation of glutamate and glycine-induced current response at holding potential -40mV by two electrode voltage clamp method. In a few lines:
(§1)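 Two-electrode voltage clamp at -40 mV, 23°C, pH 7.4 Ba²⁺ recording solution, on Xenopus oocytes expressing rat NMDA receptors. Currents were evoked by 100 µM glutamate plus 30 µM glycine, with compound co-applied (DMSO 0.05–0.5% final). Each compound used at least 4 oocytes from at least 2 frogs.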

For data set [7], the target named is Ionotropic glutamate receptor NMDA 1/2D (Rattus norvegicus, UniProt P35439+Q62645). Nature of the data set: Positive allosteric modulation of recombinant rat GluN1/GluN2D receptor expressed in xenopus laevis oocyte assessed as potentiation of glutamate and glycine-induced current response at holding potential -40mV by two electrode voltage clamp method. The essentials:
as §1

Data set [8] concerns the target T1, Glutamate NMDA receptor; Grin1/Grin2b (Rattus norvegicus). Nature of the data set: Positive allosteric modulation of recombinant rat GluN1/GluN2B receptor expressed in xenopus laevis oocyte assessed as compound concentration required to show two fold increase in glutamate and glycine-induced current response at holding potential -40mV by two electrode voltage clamp method.

The target in data set [9] is T2, Glutamate NMDA receptor; Grin1/Grin2c (Rattus norvegicus). Nature of the data set: Positive allosteric modulation of recombinant rat GluN1/GluN2C receptor expressed in xenopus laevis oocyte assessed as compound concentration required to show two fold increase in glutamate and glycine-induced current response at holding potential -40mV by two electrode voltage clamp method.

The target in data set [10] is T3, Ionotropic glutamate receptor NMDA 1/2D (Rattus norvegicus). Nature of the data set: Positive allosteric modulation of recombinant rat GluN1/GluN2D receptor expressed in xenopus laevis oocyte assessed as compound concentration required to show two fold increase in glutamate and glycine-induced current response at holding potential -40mV by two electrode voltage clamp method.

The nature of data set [11]: Cmax in C57Bl/6 mouse plasma at 10 mg/kg, ip after 2 hrs by LC/MS/MS analysis. The data set is classed as ADME, organism-based. On the set-up: dose 10 mg/kg, route intraperitoneal. In a few lines: (§2)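 Male/female not stated; 30–35 g C57Bl/6 mice given 10 mg/kg i.p. at 1.25 mg/mL in 5% NMP/20% solutol/75% of 20% hydroxypropyl-β-cyclodextrin. Blood was taken by cardiac puncture into heparin and brains were collected at 0, 15, 30, 60, 120 and 240 min, three mice per time point. Plasma and brain homogenate (1:4 water) were acetonitrile-precipitated and quantified by LC-MS/MS against an 8-point duplicate standard curve.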

The test system of the next data set is Brain. Nature of the data set: Drug uptake in C57Bl/6 mouse brain at 10 mg/kg, ip after 15 to 30 mins by LC/MS/MS analysis. In kind it is ADME, organism-based. The note with it: in vivo, read-out: Drug uptake. The essentials:
as §2

Data set [12] in a line: Drug uptake in C57Bl/6 mouse brain at 10 mg/kg, ip after 4 hrs by LC/MS/MS analysis. The data set is classed as ADME, organism-based. The settings on record: read-out: Drug uptake. In a few lines: as §2
Data set [13] in a line: Ratio of drug level in C57Bl/6 mouse brain to plasma at 10 mg/kg, ip after 15 mins by LC/MS/MS analysis. In kind it is ADME, organism-based. In a few lines:
as §2

The nature of data set [14]: Ratio of drug level in C57Bl/6 mouse brain to plasma at 10 mg/kg, ip after 4 hrs by LC/MS/MS analysis. The data set is classed as ADME, organism-based. The essentials:
as §2

A further data set concerns Liver. Nature of the data set: Drug level in human liver microsomes treated with (3-chlorophenyl)(6-isopropoxy-1-((4-methoxyphenoxy)methyl)-3,4-dihydroisoquinolin-2(1H)-yl)methanethione at […] measured at 30 mins by LC/MS/MS analysis. In kind it is ADME, microsome. The note with it: 0.5 h.
Another data set relates to Mus musculus. Nature of the data set: Toxicity in C57Bl/6 mouse assessed as behavioral abnormalities at 10 mg/kg, ip. In kind it is organism-based. The settings on record: in vivo. The essentials: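 C57Bl/6 mice (30–35 g) were dosed at 10 mg/kg i.p. in 5% NMP/20% solutol/75% of 20% hydroxypropyl-β-cyclodextrin and observed for behavioral abnormalities after dosing.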

Data set [15] has as its target Glutamate receptor ionotropic, kainate 2 (Rattus norvegicus) (UniProt P42260). Nature of the data set: Positive allosteric modulation of recombinant rat GluK2 receptor expressed in xenopus laevis oocyte assessed as potentiation of glutamate-induced current response at 30 uM at holding potential -40mV by two electrode voltage clamp method relative to glutamate.

Sequence of Glutamate receptor 1 (Rattus norvegicus) (P19490 whole entry): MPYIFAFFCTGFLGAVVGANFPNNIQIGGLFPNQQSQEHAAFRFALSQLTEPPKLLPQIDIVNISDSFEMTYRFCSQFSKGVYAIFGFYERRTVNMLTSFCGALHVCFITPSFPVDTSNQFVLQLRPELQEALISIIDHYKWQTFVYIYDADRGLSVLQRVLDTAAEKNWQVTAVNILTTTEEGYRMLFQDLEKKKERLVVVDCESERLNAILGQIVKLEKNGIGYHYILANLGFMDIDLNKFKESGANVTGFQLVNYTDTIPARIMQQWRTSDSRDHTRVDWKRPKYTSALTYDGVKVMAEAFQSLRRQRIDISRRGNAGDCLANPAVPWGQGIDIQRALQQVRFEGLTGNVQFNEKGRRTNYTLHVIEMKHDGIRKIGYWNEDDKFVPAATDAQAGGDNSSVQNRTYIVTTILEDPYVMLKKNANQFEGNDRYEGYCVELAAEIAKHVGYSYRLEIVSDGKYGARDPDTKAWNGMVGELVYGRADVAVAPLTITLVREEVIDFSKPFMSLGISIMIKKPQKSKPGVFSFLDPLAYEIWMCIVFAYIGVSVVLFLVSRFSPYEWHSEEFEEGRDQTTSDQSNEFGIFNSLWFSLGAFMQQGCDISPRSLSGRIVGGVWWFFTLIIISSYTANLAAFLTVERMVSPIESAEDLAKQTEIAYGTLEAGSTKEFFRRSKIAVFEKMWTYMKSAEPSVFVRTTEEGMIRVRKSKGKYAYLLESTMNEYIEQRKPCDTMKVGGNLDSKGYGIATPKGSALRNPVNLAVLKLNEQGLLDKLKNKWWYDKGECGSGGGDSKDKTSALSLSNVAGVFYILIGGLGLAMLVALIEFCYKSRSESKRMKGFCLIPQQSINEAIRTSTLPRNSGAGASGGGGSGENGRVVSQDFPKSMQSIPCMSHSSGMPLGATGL
Sequence of Glutamate receptor ionotropic, kainate 2 (Rattus norvegicus) (P42260 whole entry): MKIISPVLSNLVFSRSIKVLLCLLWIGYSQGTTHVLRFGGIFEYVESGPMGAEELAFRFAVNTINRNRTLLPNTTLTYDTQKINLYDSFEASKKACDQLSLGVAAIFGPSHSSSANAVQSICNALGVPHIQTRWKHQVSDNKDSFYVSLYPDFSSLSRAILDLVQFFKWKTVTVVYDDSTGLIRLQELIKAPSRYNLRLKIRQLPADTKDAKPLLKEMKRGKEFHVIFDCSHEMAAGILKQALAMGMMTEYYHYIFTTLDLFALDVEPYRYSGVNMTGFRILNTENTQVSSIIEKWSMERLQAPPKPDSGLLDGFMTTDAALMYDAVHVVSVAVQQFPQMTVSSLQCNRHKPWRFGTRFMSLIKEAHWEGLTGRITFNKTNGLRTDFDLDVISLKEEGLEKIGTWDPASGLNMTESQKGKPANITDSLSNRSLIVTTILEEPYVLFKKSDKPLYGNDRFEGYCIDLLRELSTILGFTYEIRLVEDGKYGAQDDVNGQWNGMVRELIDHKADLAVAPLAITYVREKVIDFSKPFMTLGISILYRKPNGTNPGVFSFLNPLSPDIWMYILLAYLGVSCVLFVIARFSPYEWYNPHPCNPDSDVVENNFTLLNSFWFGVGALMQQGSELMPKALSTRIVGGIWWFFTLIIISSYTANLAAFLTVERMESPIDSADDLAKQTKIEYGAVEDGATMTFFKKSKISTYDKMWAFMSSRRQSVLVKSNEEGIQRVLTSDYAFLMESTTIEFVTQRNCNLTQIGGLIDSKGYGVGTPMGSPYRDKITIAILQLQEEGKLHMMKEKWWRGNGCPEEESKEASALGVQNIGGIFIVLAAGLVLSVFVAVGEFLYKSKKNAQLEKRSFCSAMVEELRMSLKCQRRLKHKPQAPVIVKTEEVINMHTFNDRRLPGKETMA

`COc1ccc(OCC2c3ccc(OC(C)C)cc3CCN2C(=O)c2cccc(Cl)c2)cc1` (centres undefined): the Activity in data set [1] is 106%; in data set [5], 195%; with Mus musculus it was “Non-Toxic”; in data set [15] it was 96%. Also, the outcome in [2], in data set [3] and in data set [4] was inactive. Moreover, in data set [5], the Emax (as a rule, the maximal effect, on the per cent scale that the assay sets) came out at 202%. For the same molecule, the EC50 (as a rule, the midpoint of the concentration-response curve) in data set [6] was 5.2 µM; in data set [7] it was 3 µM. For the same molecule, the CD in data set [8] is 64 µM; in data set [9], 4.6 µM; in [10] it was 4.9 µM. Besides, the highest level in data set [11] (Cmax) was 1700 nM. Also, in the data set with Brain, the concentration was 700 nM. For the same molecule, the concentration at 4 h in data set [12] is 400 nM. In addition, the BPR is recorded as 0.7 in data set [13] and 0.9 in [14]. For the same molecule, the Drug metabolism result in the data set on Liver is reported as “Metabolite_Detected”.
